The list is not random: actives were taken first. Their share in the collection is about 4.6%.
TAAR1 antag: human TAAR1 antagonists, primary screen, Fluo-8 calcium fluorescence, CHO RD-HGA16 cells | 1.5% of 360,000 active | AID 624466, 2012 | inhibition, % at 3 µM | antagonist | Trace amine-associated receptor 1 (Homo sapiens), Q96RJ0;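 active = inhibition above a per-plate cutoff, the mean inhibition of test compounds on that plate plus 3 SD, cut at about 49% in these data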
Target sequence (Q96RJ0 whole entry, looked up): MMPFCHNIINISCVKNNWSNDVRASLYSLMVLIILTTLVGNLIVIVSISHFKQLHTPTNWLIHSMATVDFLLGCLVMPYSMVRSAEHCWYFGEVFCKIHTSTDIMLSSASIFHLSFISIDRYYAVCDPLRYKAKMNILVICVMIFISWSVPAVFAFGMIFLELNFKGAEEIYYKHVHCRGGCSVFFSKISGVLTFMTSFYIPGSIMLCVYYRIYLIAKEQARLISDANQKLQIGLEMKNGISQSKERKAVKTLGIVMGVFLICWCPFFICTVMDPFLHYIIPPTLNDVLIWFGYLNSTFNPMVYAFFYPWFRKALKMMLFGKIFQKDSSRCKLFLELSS
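Material: CHO RD-HGA16 cells bearing hTAAR1; compound dosing: one-point dosing, 3 µM nominal final; schedule: dye loading 75 min at 37 °C, then 30 min room temperature; measured by: calcium fluorescence with Fluo-8; control set: vehicle and agonist controls; replication: n of 1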
OX1R antag-1: antagonists of human orexin 1 receptor (OX1R); OX1R-expressing cells, FRET antagonist read-out; inhibition, % at 6.6 µM; 1.8% of 330,000 active; in the data active = inhibition mostly above about 38%, no sharp cut-off; inactive = mostly below about 40%
CHO parental Ca: ATP-evoked calcium signal inhibitors, parental CHO, primary screen, counter-screen for OX1R antagonist project, cell-based, fluorescence, Fluo-8 calcium dye; parental CHO-K1, ATP-induced calcium, Fluo-8 fluorescence; inhibition, % at 5.6 µM; 0.63% of 330,000 active; AID 463079, 2010;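 active = inhibition above that plate's mean sample inhibition plus 3 SD, cut at about 26% in these data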
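Test system: untransfected parental CHO cell line; also added: ATP stimulus; dosing: 5.6 µM, single dose; signal: calcium-sensitive Fluo-8 fluorescence; measure: percent inhibition of ATP-evoked calcium rise, normalized to controls; benchmarks: low control ATP plus DMSO, high control DMSO only; replication: one well per compound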
OX1R antag-2: OX1R (HCRTR1) antagonists, primary screen, fluorescence, CHO/OX1R cells, Fluo-8 calcium, orexin A; Orexin/Hypocretin receptor type 1 (Homo sapiens), O43613; Fluo-8 calcium fluorescence; inhibition, % at 5 µM; 0.43% of 330,000 active;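 active = inhibition above its plate's threshold, mean inhibition of all tested compounds on the plate plus 3 SD, cut at about 37% in these data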
TAAR1 ag: human TAAR1 agonists, primary screen, Fluo-8 calcium fluorescence, CHO RD-HGA16 cells; Trace amine-associated receptor 1 (Homo sapiens), Q96RJ0; vehicle wells 0%, saturating PEA agonist 100%; activation, % at 3 µM; 0.99% of 360,000 active;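 active = activation above the mean activation of all test compounds in the run plus 3 SD, cut at about 38% in these data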
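System: CHO-derived RD-HGA16 cells with stable Gα16 and human TAAR1. Times: 17-24 h plating, Fluo-8 75 min 37 °C, 30 min RT. Measured by: calcium-sensitive Fluo-8 signal, excitation 470-495, emission 515-575 nm. Read-out basis: % activation relative to PEA EC100 response. Control set: DMSO and PEA EC100. Repeats: no replicates (n 1).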
GPR7 antag: GPR7 receptor antagonists, primary screen, cell-based, fluorescence, single concentration; inhibition, % at 4.4 µM; 1.1% of 290,000 active; AID 1861, 2009; GPR7-expressing cells, fluorescence antagonist assay; in the data active = inhibition above about 16%, passing the limit was not always enough;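 note: cells stimulated with the agonist NPW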
Target sequence (P48145 whole entry, looked up): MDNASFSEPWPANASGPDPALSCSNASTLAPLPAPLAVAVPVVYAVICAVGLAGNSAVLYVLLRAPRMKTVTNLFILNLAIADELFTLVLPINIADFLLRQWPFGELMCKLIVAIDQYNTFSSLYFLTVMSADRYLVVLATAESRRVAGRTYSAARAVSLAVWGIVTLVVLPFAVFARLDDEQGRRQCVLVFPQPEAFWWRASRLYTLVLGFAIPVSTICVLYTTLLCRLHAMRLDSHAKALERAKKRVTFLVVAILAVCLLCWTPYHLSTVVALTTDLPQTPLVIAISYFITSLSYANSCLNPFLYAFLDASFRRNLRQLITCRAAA
A number is an active result; 0 = inactive; - = no result shown.

SMILES	TAAR1 antag	OX1R antag-1	CHO parental Ca	OX1R antag-2	TAAR1 ag	GPR7 antag
Cc1c(Cl)cccc1NC(=O)CSc1ncnc2c1cnn2CCc1ccccc1	0	0	0	0	0	0
O=[N+]([O-])c1cc(S(=O)(=O)Nc2cccc(C(F)(F)F)c2)ccc1-n1nnc2ccccc21	0	88.0	42.8	44.5	0	0
O=Nc1c(O)n(Cc2ccc(Cl)c(Cl)c2)c2ccccc12	0	0	38	0	0	0
CC1CCCC(NC(=O)COC(=O)c2ccc([N+](=O)[O-])s2)C1C (centres undefined)	0	44.1	0	0	0	-
CCOC(=O)CCCCCC(=O)Nc1ccc2c(c1)C(=O)N([C@H](C)CO)C[C@H](C)[C@@H](CN(C)S(C)(=O)=O)OCCCC[C@@H](C)O2	0	-	-	-	0	-
CCc1nc(SCC(=O)Nc2cc(OC)ccc2OC)c2c(C)c(C)sc2n1	0	0	0	0	0	0
O=c1n(Cc2ccccc2)c(O)c2n1Cc1ccccc1N=C2c1ccccc1	0	-	-	-	0	-
COc1ccc(C2=NN(C(=O)CSc3nc4ccccc4s3)C(c3ccc(OC)cc3)C2)cc1 (centres undefined)	0	0	0	0	0	0
Cc1n[nH]c2ccc([N+](=O)[O-])cc2c1=O	0	-	-	-	0	-
COc1ccc(CNc2ccc([N+](=O)[O-])cc2C)cc1	0	0	38	0	0	0
CN(CCOc1ccc(-c2ccn(S(=O)(=O)c3ccc(Cl)cc3)n2)cc1)c1ccccn1	0	0	0	0	0	19
CC1C(=O)N(Cc2ccccc2F)c2ccccc2N1C(=O)c1c(F)cccc1F (centres undefined)	52	0	62	0	0	0
COC(=O)c1ccc(C(=O)OC)c(NC(=O)CN2CCN(c3ccccc3OC)CC2)c1	52	0	0	0	0	0
O=C(CSc1nc(-c2cccs2)cc(C(F)(F)F)n1)NCc1ccco1	0	0	0	0	0	0
COC(=O)C1=C(O)/C(=C\c2cc(C)n(-c3ccc(F)cc3)c2C)N=C1C	0	0	0	0	0	0
CN(C)c1ccc(NC(=S)Nc2ccc3c(c2)c(=O)n(C)n3-c2ccc(C(C)(C)C)cc2)cc1	0	-	-	-	0	-
CCOC(=O)c1nn(-c2ccccc2)c(=O)c2c(NC(C)=O)scc12	0	0	0	0	0	0
Cc1c(Br)ccc(NC(=O)Cn2nc(-c3cccs3)ccc2=O)c1C	0	55	0	0	0	0
COc1cc(-c2c(C(=O)c3ccccc3)[nH]c(N)c2C(=O)NCCc2c[nH]c3ccccc23)ccc1F	0	-	-	-	0	-
CCN(Cc1ccccc1)S(=O)(=O)c1cc(C(=O)OC)n(C)c1	0	0	0	0	0	0
COc1ccc(-n2c(O)c(/C=N/NS(=O)(=O)c3ccc(C)c([N+](=O)[O-])c3)c3ccccc3c2=O)cc1OC	0	0	0	0	42	0
COc1ccccc1N1CCN(c2ccc(N3C(=O)CCC3=O)cc2[N+](=O)[O-])CC1	0	0	57.3	0	0	0
Cc1ccc(OCC(=O)Nc2ccc3oc(=O)ccc3c2)cc1	0	0	0	0	0	0
COc1ccccc1Nc1ccc(NC(=O)c2cccc([N+](=O)[O-])c2C)cc1	51.4	0	0	0	0	0
O=S(=O)(Nc1cccnc1)c1ccccc1	0	0	0	0	0	0
SMILES	TAAR1 antag	OX1R antag-1	CHO parental Ca	OX1R antag-2	TAAR1 ag	GPR7 antag
O=C(Nc1ccc2oc(-c3ccccc3)nc2c1)c1ccncc1	0	0	0	0	0	0
Clc1ccc(C2=CC(c3ccco3)n3ncnc3N2)cc1 (centres undefined)	0	0	0	0	107.1	0
CCOC(=O)c1cc2c(=O)n3ccccc3nc2n(Cc2ccco2)c1=NC(=O)c1cccnc1	0	52	0	0	0	0
COc1ccc2oc(C(=O)c3ccccc3)c(N)c2c1	0	64	0	0	0	0
COc1ccc(N(C)S(=O)(=O)c2cccc(C(=O)OCC(=O)c3c(N)n(C)c(=O)n(C)c3=O)c2)cc1	73.3	0	0	0	0	-
CC(C)(C)c1csc(NC(=O)C2COc3ccccc3O2)n1 (centres undefined)	0	0	0	0	0	0
Cc1cc(C)cc(Cn2c3ccc(NC(=O)NCCc4cccs4)cc3c(=O)n2C)c1	59	-	-	-	42	-
c1ccc2c(c1)CCN(c1nc3ccccc3n3cnnc13)C2	0	53	0	0	0	0
COc1cc(/C=C2/SC(=S)N(CC(=O)O)C2=O)ccc1OCC(=O)Nc1ccc(C)c(C)c1	0	0	0	0	0	0
Cc1sc2nc3ccc(N4CCCCC4)nn3c(=O)c2c1C	0	76	0	0	0	0
Cc1nc2ccccc2c(=O)n1-c1cccc(NC(=O)c2cccs2)c1	0	0	0	0	0	-
CCOc1ccccc1NC(=O)N1CCCc2ccccc21	0	-	-	-	0	0
Cc1ccc(S(=O)(=O)c2ccc(C)cc2)cc1	0	0	0	0	0	0
CN1CCN(Cn2cc(/C=C/C(=O)c3ccccc3)c3ccccc32)CC1	-	40.3	0	0	-	0
c1ccc(CNc2ncnc3c2oc2ccccc23)nc1	0	0	0	0	0	0
CC(C)Cc1ccc(C(C)CC2=CCC(CN(C)C)C2=O)cc1 (centres undefined)	51	-	-	-	0	-
O=[N+]([O-])c1ccc(Sc2ccccn2)nc1	0	73	0	0	0	0
Cc1ccccc1C(=O)N1CCC2CC1c1cc(Cl)ccc12 (centres undefined)	0	-	-	-	0	-
COC(=O)[C@@]1(C)[C@H]2C(=O)N(C)C(=O)[C@H]2[C@H]2CN=C(SCc3ccc(Cl)cc3)N21	0	0	0	0	0	-
COc1cc([N+](=O)[O-])ccc1NC(=O)CCCOc1cccc(C)c1	106	0	0	0	0	0
CC(=O)Nc1ccc(-c2cn3c(n2)SCC3)cc1	0	0	0	0	0	0
O=C(Cn1nc(C(=O)O)c2ccccc2c1=O)Nc1cccc(S(=O)(=O)N2CCCCCC2)c1	0	0	32	43	0	-
CN(Cc1ccccc1)C(=O)c1csc([C@@H]2O[C@H](CO)[C@H](O)[C@H](O)[C@H]2O)n1	0	-	-	-	0	-
Cc1nc(NCCc2ccccc2)c2oc3ccccc3c2n1	0	37	46	0	0	0
Cc1occc1-c1nnc(-c2cc([N+](=O)[O-])cc([N+](=O)[O-])c2)o1	0	59	0	0	0	0

Screens as filed in PubChem BioAssay.
